# Laboratory results reported in ChEMBL document CHEMBL1143122, “Novel analogs of D-e-MAPP and B13. Part 1: synthesis and evaluation as potential anticancer agents” (Bioorg Med Chem, 2008).
# Columns and labels:
# NCI-H322M = experiment: Antiproliferative activity against human NCI-H322M cells after 48 hrs; format: functional
# Summary of the method: (§1)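 NCI 60-cell screen. Cells were grown in RPMI 1640 with 5% FBS and 2 mM L-glutamine, then plated at 5,000–40,000 cells/well according to doubling time and preincubated for 24 h at 37 °C in 5% CO2. Compounds were dissolved in DMSO at 400× the top final concentration and tested at five 10-fold dilutions from 10−4 to 10−8 M for 48 h. Growth was read spectrophotometrically; GI50 is 50% net protein reduction.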
# K562 = experiment: Antiproliferative activity against human K562 cells after 48 hrs; format: functional; conditions: K562, 48 h; summary of the method: as §1
# BT-549 = experiment: Antiproliferative activity against human BT549 cells after 48 hrs; format: functional; conditions: BT-549, 48 h; summary of the method: as §1
# RPMI-8226 = experiment: Antiproliferative activity against human RPMI8226 cells after 48 hrs; format: functional; conditions: RPMI-8226, 48 h; summary of the method: as §1
# MDA-MB-435 = experiment: Antiproliferative activity against human MDA-MB-435 cells after 48 hrs; format: functional; conditions: Homo sapiens, MDA-MB-435, 48 h; summary of the method: as §1
# HCT-15 = experiment: Antiproliferative activity against human HCT15 cells after 48 hrs; format: functional; summary of the method: as §1
# HOP-62 = experiment: Antiproliferative activity against human HOP62 cells after 48 hrs; format: functional; conditions: HOP-62, 48 h; summary of the method: as §1
# UACC-257 = experiment: Antiproliferative activity against human UACC257 cells after 48 hrs; format: functional; conditions: UACC-257, 48 h
# Summary of the method: (§2)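 NCI 60-cell-line screen. Lines grown in RPMI 1640 with 5% fetal bovine serum and 2 mM L-glutamine, plated at 5,000–40,000 cells/well according to doubling time, left 24 h at 37 °C in 5% CO2. Drug stocks in DMSO at 400-fold the top final concentration. Five 10-fold dilutions, 10−4 to 10−8 M, incubated 48 h. Growth read spectrophotometrically as net protein; GI50 taken as 50% reduction.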
# UO-31 = experiment: Antiproliferative activity against human UO31 cells after 48 hrs; format: functional; conditions: UO-31, 48 h; summary of the method: as §2
# MOLT-4 = experiment: Antiproliferative activity against human MOLT4 cells after 48 hrs; format: functional; conditions: MOLT-4, 48 h; summary of the method: as §1
# CAKI-1 = experiment: Antiproliferative activity against human CAKI1 cells after 48 hrs; format: functional; conditions: CAKI-1, 48 h; summary of the method: as §1
# NCI-H460 = experiment: Antiproliferative activity against human NCI-H460 cells after 48 hrs; format: functional; conditions: NCI-H460, 48 h; summary of the method: as §1
# UACC-62 = experiment: Antiproliferative activity against human UACC62 cells after 48 hrs; format: functional; conditions: UACC-62, 48 h; summary of the method: as §2
# SK-MEL-28 = experiment: Antiproliferative activity against human SKMEL28 cells after 48 hrs; format: functional; conditions: SK-MEL-28, 48 h; summary of the method: as §1
# [1] = Antiproliferative activity against human […] cells after 48 hrs; format: functional; summary of the method: as §1
# MDA-MB-231 = experiment: Antiproliferative activity against human MDA-MB-231 cells after 48 hrs; format: functional; conditions: MDA-MB-231, 48 h; summary of the method: as §1
# T47D = experiment: Antiproliferative activity against human T47D cells after 48 hrs; format: functional; summary of the method: as §2
# OVCAR-8 = experiment: Antiproliferative activity against human OVCAR8 cells after 48 hrs; format: functional; conditions: OVCAR-8, 48 h; summary of the method: as §1
# SF-268 = experiment: Antiproliferative activity against human SF268 cells after 48 hrs; format: functional; conditions: SF-268, 48 h; summary of the method: as §1
# LOX IMVI = experiment: Antiproliferative activity against human LOXIMVI cells after 48 hrs; format: functional; summary of the method: as §1
# MCF7 = experiment: Antiproliferative activity against human MCF7 cells after 48 hrs; format: functional, cell-based; conditions: MCF7, 48 h
# HOP-92 = experiment: Antiproliferative activity against human HOP92 cells after 48 hrs; format: functional; conditions: HOP-92, 48 h; summary of the method: as §1
# DU-145 = experiment: Antiproliferative activity against human DU145 cells after 48 hrs; format: functional; conditions: DU-145, 48 h; summary of the method: as §1
# SK-OV-3 = experiment: Antiproliferative activity against human SKOV3 cells after 48 hrs; format: functional; conditions: SK-OV-3, 48 h; summary of the method: as §1
# SK-MEL-2 = experiment: Antiproliferative activity against human SKMEL2 cells after 48 hrs; format: functional; conditions: SK-MEL-2, 48 h; summary of the method: as §1
# U-251 = experiment: Antiproliferative activity against human U251 cells after 48 hrs; format: functional; conditions: U-251, 48 h; summary of the method: as §2
# SNB-75 = experiment: Antiproliferative activity against human SNB75 cells after 48 hrs; format: functional; conditions: SNB-75, 48 h; summary of the method: as §1
# OVCAR-5 = experiment: Antiproliferative activity against human OVCAR5 cells after 48 hrs; format: functional; conditions: OVCAR-5, 48 h; summary of the method: as §1
# [2] = read-out: Log LC50 (the source's name) (converted)
smiles,measurement,setting,value
CCCCCCCCCCCCCCN[C@@H](C)[C@H](O)c1ccccc1,GI50,NCI-H322M,2.04 µM
same,CC50,NCI-H322M; [2],6.61 µM
same,TGI,NCI-H322M; read-out: Log TGI (converted),3.72 µM
same,GI50,K562,1.66 µM
same,LC50,K562,7.41 µM
same,TGI,K562; read-out: Log TGI (converted),3.55 µM
same,GI50,BT-549,1.51 µM
same,LC50,BT-549,5.75 µM
same,TGI,BT-549; read-out: Log TGI (converted),2.95 µM
same,GI50,RPMI-8226,2 µM
same,TGI,RPMI-8226; read-out: Log TGI (converted),4.37 µM
same,GI50,MDA-MB-435,1.78 µM
same,LC50,MDA-MB-435,5.75 µM
same,TGI,MDA-MB-435; read-out: Log TGI (converted),3.24 µM
same,LC50,HCT-15,6.31 µM
same,GI50,"HCT-15; Homo sapiens, HCT-15, 48 h",1.91 µM
same,LC50,"HCT-15; Homo sapiens, HCT-15, 48 h",5.89 µM
same,GI50,HOP-62,1.95 µM
same,CC50,HOP-62; [2],6.17 µM
same,TGI,HOP-62; read-out: Log TGI (converted),3.47 µM
same,GI50,UACC-257,1.86 µM
same,CC50,UACC-257; [2],6.76 µM
same,TGI,UACC-257; read-out: Log TGI (converted),3.55 µM
same,GI50,UO-31,1.74 µM
same,LC50,UO-31,6.61 µM
same,TGI,UO-31; read-out: Log TGI (converted),3.39 µM
same,GI50,MOLT-4,2.29 µM
same,TGI,MOLT-4; read-out: Log TGI (converted),4.68 µM
same,GI50,CAKI-1,1.95 µM
same,CC50,CAKI-1; [2],5.89 µM
same,TGI,CAKI-1; read-out: Log TGI (converted),3.39 µM
same,GI50,NCI-H460,1.91 µM
same,CC50,NCI-H460; [2],6.31 µM
same,TGI,NCI-H460; read-out: Log TGI (converted),3.47 µM
same,GI50,UACC-62,1.82 µM
same,LC50,UACC-62,6.31 µM
same,TGI,UACC-62; read-out: Log TGI (converted),3.39 µM
same,GI50,SK-MEL-28,1.91 µM
same,LC50,SK-MEL-28,6.31 µM
same,TGI,SK-MEL-28; read-out: Log TGI (converted),3.47 µM
same,GI50,[1],2 µM
same,TGI,[1]; read-out: Log TGI (converted),3.8 µM
same,GI50,MDA-MB-231,1.91 µM
same,LC50 (50% lethal concentration),MDA-MB-231,6.46 µM
same,TGI,MDA-MB-231; read-out: Log TGI (converted),3.55 µM
same,GI50,T47D,2.09 µM
same,CC50,T47D; [2],7.59 µM
same,TGI,T47D; read-out: Log TGI (converted),3.98 µM
same,GI50,OVCAR-8,1.91 µM
same,TGI,OVCAR-8; read-out: Log TGI (converted),4.07 µM
same,GI50,SF-268,1.78 µM
same,LC50,SF-268,6.61 µM
same,TGI,SF-268; read-out: Log TGI (converted),3.39 µM
same,GI50,LOX IMVI,1.78 µM
same,LC50,LOX IMVI,5.89 µM
same,TGI,LOX IMVI; read-out: Log TGI (converted),3.24 µM
same,GI50,MCF7,1.82 µM
same,LC50,MCF7,6.31 µM
same,TGI,MCF7; read-out: Log TGI (converted),3.39 µM
same,GI50,HOP-92,1.51 µM
same,TGI,HOP-92; read-out: Log TGI (converted),3.09 µM
same,GI50,DU-145,1.86 µM
same,CC50,DU-145; [2],6.46 µM
same,TGI,DU-145; read-out: Log TGI (converted),3.47 µM
same,GI50,SK-OV-3,2.34 µM
same,CC50,SK-OV-3; [2],9.77 µM
same,TGI,SK-OV-3; read-out: Log TGI (converted),4.79 µM
same,GI50,SK-MEL-2,1.78 µM
same,TGI,SK-MEL-2; read-out: Log TGI (converted),3.72 µM
same,GI50,U-251,1.82 µM
same,CC50,U-251; [2],5.89 µM
same,TGI,U-251; read-out: Log TGI (converted),3.24 µM
same,GI50,SNB-75,1.7 µM
same,CC50,SNB-75; [2],6.61 µM
same,TGI,SNB-75; read-out: Log TGI (converted),3.39 µM
same,GI50,OVCAR-5,1.7 µM
same,CC50,OVCAR-5; [2],5.75 µM
same,TGI,OVCAR-5; read-out: Log TGI (converted),3.16 µM
